Measurements of several laboratories.
Protocols differ between the studies behind these lines.
Target: Vascular endothelial growth factor receptor 1 (FLT1, Homo sapiens, UniProt P17948)

SMILES	observed	technique	tested at	remaining binding [%]
C[C@@H]1CCN(c2nccc(-c3cnn4ncccc34)n2)C1	binding	–	1 µM	100
O=C(Nc1cccnn1)N1CCC(=Cc2cccc(Oc3ccc(C(F)(F)F)cn3)c2)CC1	cell-free assay	competition with immobilised ligand	1 µM	100
CCN(CC)CCCCNc1ncc2cc(-c3cc(OC)cc(OC)c3)c(NC(=O)NC(C)(C)C)nc2n1	cell-free assay	competition with immobilised ligand	1 µM	8
COc1ncc2cc3ccccc3nc2c1C#N	cell-free assay	competition with immobilised ligand	5 µM	95
CN(CCCC(F)(F)F)c1nccc(-c2cnn3ncccc23)n1	binding	–	1 µM	100
COc1cnc(Nc2cccc(S(N)(=O)=O)c2)nc1N1CCN(c2ccccc2)C(=O)C1	binding	competition with immobilised ligand	1 µM	98
CN([C@@H]1CCc2c(CC(=O)O)c3cc(S(C)(=O)=O)ccc3n2C1)S(=O)(=O)c1ccc(F)cc1	cell-free assay	competition with immobilised ligand	1 µM	88
O=C(c1ccc(Nc2nccc(-c3cc4ccccc4s3)n2)cc1)N1CCC(N2CCCC2)CC1	binding	competition with immobilised ligand	1 µM	46
CN(c1nccc(-c2cnn3ncccc23)n1)C1CC1	binding	–	1 µM	100
O=C(NCCCN1CCOCC1)c1ccc(Nc2ncc(Cl)c(-c3ccc(Cl)s3)n2)cc1	binding	competition with immobilised ligand	1 µM	5.7
C=CC(=O)N1CCC(C(=O)NCC(=O)N2CCN(c3nc(-c4cnc(N)nc4C(F)F)nc(N4CCOCC4)n3)CC2)CC1	binding	competition with immobilised ligand	1 µM	99
Cc1cnn2ncc(-c3ccnc(N(C)C)n3)c2c1	binding	–	1 µM	97
O=C(NCCCN1CCOCC1)c1ccc(Nc2nccc(-c3cc4ccccc4s3)n2)cc1	binding	competition with immobilised ligand	1 µM	70
Nc1ncc2c(n1)-c1c([nH]c3ccc(C#CC4CC4)cc13)CCCC2	binding	competition with immobilised ligand	1 µM	91
COc1ccc2c(c1)O[C@@H](c1ccc(OC)c(OC)c1)C[C@H]2NC(=O)C1(c2ccc3c(c2)OC(F)(F)O3)CC1	cell-free assay	competition with immobilised ligand	1 µM	100
O=C(Nc1c[nH]nc1C(=O)NC1CCNCC1)c1cc(F)cc(F)c1	binding	competition with immobilised ligand	1 µM	63
CS(=O)(=O)c1cc(C2(NC(=O)c3cncc4c3cnn4-c3ccc(F)cc3)CC2)ccn1	cell-free assay	competition with immobilised ligand	1 µM	100
N[C@H]1CCN(c2nccc(-c3cnn4ncccc34)n2)C1	binding	–	1 µM	99
O=C(NCc1ncc(C(F)(F)F)cc1Cl)c1ccc2c(c1)C1(CCS(=O)(=O)CC1)[C@@H](C1CC1)N2S(=O)(=O)c1ccc(F)cc1	cell-free assay	competition with immobilised ligand	1 µM	82
COc1ccnn2ncc(-c3ccnc(N(C)C)n3)c12	binding	–	1 µM	100
Cc1nc(N2CC[C@@H](O)C2)ncc1-c1cc(C(F)(F)F)cc2[nH]ncc12	cell-free assay	competition with immobilised ligand	1 µM	100
C[C@@H](c1ccc(-n2cnc3c(N)ncnc32)cc1)N1CCc2nn(C)c(Cc3ccccc3)c2C1=O	binding	competition with immobilised ligand	0.1 µM	81
